Reference: ChEMBL document CHEMBL2321805, “N-methyldihydroquinazolinone derivatives of Retro-2 with enhanced efficacy against Shiga toxin” (J Med Chem, 2013)
Activity calls are given as the source filed them. No cut-off for these calls is given here.

What was measured:
HeLa [1] = experiment: Cytoprotective activity against shiga toxin-induced cytotoxicity in human HeLa cells at 30 uM incubated for 4 hrs prior to shiga toxin addition measured after 20 hrs by liquid scintillation counting analysis relative to Retro-2; format: functional
HeLa [2] = experiment: Inhibition of shiga toxin retrograde transport in human HeLa cells after 20 mins by sulfation assay relative to control; format: functional
HeLa [3] = experiment: Cytoprotective activity against shiga toxin-induced cytotoxicity in human HeLa cells at 30 uM incubated for 4 hrs prior to shiga toxin addition measured after 20 hrs by liquid scintillation counting analysis; format: functional, cell-based
HeLa [4] = experiment: Inhibition of shiga toxin retrograde transport in human HeLa cells assessed as relocalization of syntaxin 5 at 20 uM after 30 mins by immunofluorescence staining; format: functional, cell-based
Method in brief: (§1)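 HeLa cells were treated for 30 min with 20 μM compound or DMSO carrier, then fixed. They were immunolabeled for syntaxin 5 and the Golgi marker giantin and imaged by confocal microscopy with a 60× oil objective (NA 1.4). Maximum projections of 6–8 Z slices at 250 nm spacing are shown.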

HeLa [5] = experiment: Inhibition of shiga toxin retrograde transport in human HeLa cells assessed as change in golgi apparatus morphology at 20 uM after 30 mins by immunofluorescence staining; format: functional, cell-based; method in brief: as §1

SMILES	Activity (HeLa [1])	inhibition (INH) (HeLa [2])	EC50 (HeLa [3])	inhibition (HeLa [4])	inhibition (HeLa [5])
Cn1cc(C2Nc3ccccc3C(=O)N2c2ccccc2)c2ccccc21 (racemic)	0%	–	–	–	–
Cc1ccc(C2N(C)c3ccccc3C(=O)N2c2ccccc2)s1 (racemic)	275%	38.7%	10.2 µM	–	–
Cc1ccc(C2N(C)c3ccccc3C(=O)N2c2ccccc2S(=O)(=O)c2ccccc2)s1 (racemic)	145%	–	8 µM	–	–
CCc1ccc(C2N(C)c3ccccc3C(=O)N2c2ccccc2)s1 (racemic)	323%	0%	4.2 µM	–	–
Cc1ccc(C2Nc3ccc(F)cc3C(=O)N2c2ccccc2)s1 (racemic)	167.2%	–	10.6 µM	–	–
Cc1ccc(C2Nc3ccccc3C(=O)N2c2ccccc2)s1 (racemic)	100%	36.9%	27.3 µM	Active	–
O=C1c2ccccc2NC(c2ccccc2)N1c1ccccc1 (racemic)	0%	–	–	–	–
COc1cccc(C2Nc3ccccc3C(=O)N2c2ccccc2)c1 (racemic)	0%	–	–	–	–
O=C1c2ccccc2NC(c2cccnc2)N1c1ccccc1 (racemic)	0%	–	–	–	–
O=C1c2ccccc2NC(c2cccs2)N1c1ccccc1 (racemic)	0%	–	–	–	–
O=C1c2ccccc2NC(c2ccc(Br)s2)N1c1ccccc1 (racemic)	146%	–	13.7 µM	–	–
CSc1ccc(C2Nc3ccccc3C(=O)N2c2ccccc2)s1 (racemic)	249%	–	7.8 µM	–	–
O=C1c2ccccc2NC(c2ccc(-c3ccccc3)s2)N1c1ccccc1 (racemic)	287%	–	3.7 µM	–	–
O=C1c2ccccc2NC(c2ccc(-c3cccs3)s2)N1c1ccccc1 (racemic)	111.6%	–	5.1 µM	–	–
O=C1c2ccccc2NC(c2ccc(-c3ccccn3)s2)N1c1ccccc1 (racemic)	468%	–	12 µM	–	–
O=C1c2ccccc2NC(c2ccc(-c3ccco3)s2)N1c1ccccc1 (racemic)	438%	–	4 µM	–	–

SMILES	Activity (HeLa [1])	inhibition (INH) (HeLa [2])	EC50 (HeLa [3])	inhibition (HeLa [4])	inhibition (HeLa [5])
Cc1nc(-c2ccc(C3Nc4ccccc4C(=O)N3c3ccccc3)s2)cs1 (racemic)	271%	0%	1.4 µM	–	–
CSc1ccc(C2N(C)c3ccccc3C(=O)N2c2ccccc2)s1 (racemic)	265.9%	–	4.8 µM	–	–
CN1c2ccccc2C(=O)N(c2ccccc2)C1c1ccc(Br)s1 (racemic)	118%	–	3.4 µM	–	–
CN1c2ccccc2C(=O)N(c2ccccc2)C1c1ccc(-c2ccccc2)s1 (racemic)	309%	–	2.1 µM	–	–
CN1c2ccccc2C(=O)N(c2ccccc2)C1c1ccc(-c2ccco2)s1 (racemic)	140.4%	–	1.5 µM	–	–
Cc1nc(-c2ccc(C3N(C)c4ccccc4C(=O)N3c3ccccc3)s2)cs1 (racemic)	301%	0%	0.3 µM	Active	Active
Cc1ccc(C2N(C)c3ccccc3C(=O)N2c2ccccc2Cl)s1 (racemic)	230%	–	8.2 µM	–	–
Cc1ccc(C2N(C)c3ccccc3C(=O)N2c2ccccc2I)s1 (racemic)	254%	–	5.4 µM	–	–
COc1ccccc1N1C(=O)c2ccccc2N(C)C1c1ccc(C)s1 (racemic)	264.4%	–	5.4 µM	–	–
CSc1ccccc1N1C(=O)c2ccccc2N(C)C1c1ccc(C)s1 (racemic)	150.6%	–	3.8 µM	–	–
Cc1ccc(C2N(C)c3ccccc3C(=O)N2c2ccccc2F)s1 (racemic)	208.6%	–	5.5 µM	–	–
Cc1ccsc1C1Nc2ccccc2C(=O)N1c1ccccc1 (racemic)	0%	–	–	–	–
CCc1ccc(C2Nc3ccccc3C(=O)N2c2ccccc2)s1 (racemic)	166%	13.5%	8.7 µM	–	–
Cc1ccc(C2Nc3ccccc3C(=O)N2c2ccccc2Cl)s1 (racemic)	211%	–	14.8 µM	–	–
Cc1ccc(C2N(C)c3ccccc3C(=O)N2c2ccccc2)s1 (single isomer, unassigned; form 1)	inactive	–	–	–	–
Cc1ccc(C2N(C)c3ccccc3C(=O)N2c2ccccc2)s1 (single isomer, unassigned; form 2)	Active	–	–	–	–
